Data on two substances can be found in publication PMC3188443 (Biochemical pharmacology, 2010).

Assay [1] addresses T1, Stat3 (Mus musculus, UniProt P42227). Kind of assay: Surface Plasmon Resonance analysis of binding to immobilized His-tagged Stat3. Also noted: species or system murine. Particulars: 0-5 μM peptide as analyte. The method, boiled down: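 His-tagged Stat3 expressed in E. coli BL21(DE3), purified on a Ni-ion Sepharose column, and captured on a HisCap sensor chip by injecting 50 μg/ml protein. Analytes were unphosphorylated or phosphotyrosine gp-130 heptapeptides at 0-5 μM, passed over the chip. Running buffer was 1X PBS, 0.5% DMSO. Association and dissociation rate constants were fitted, and KD was taken as their ratio.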

For assay [2], the target named is T1, Stat3. The format is binding, murine. The following applies: 150 nM His-Stat3, unlabeled peptide.
Assay [3] has as its target His-tagged murine Stat3 protein (murine) (UniProt P42227). Kind of assay: SPR. (In general: SPR reads the build-up and loss of mass on a sensor chip optically.)
Assay [4] shares this target. Kind of assay: fluorescence polarisation. On the technique in general: Polarisation of emitted light reports the rotation of a fluorescent probe.

Ends that are not written are not given here.

His-tagged murine Stat3 protein (murine), sequence (P42227 whole entry): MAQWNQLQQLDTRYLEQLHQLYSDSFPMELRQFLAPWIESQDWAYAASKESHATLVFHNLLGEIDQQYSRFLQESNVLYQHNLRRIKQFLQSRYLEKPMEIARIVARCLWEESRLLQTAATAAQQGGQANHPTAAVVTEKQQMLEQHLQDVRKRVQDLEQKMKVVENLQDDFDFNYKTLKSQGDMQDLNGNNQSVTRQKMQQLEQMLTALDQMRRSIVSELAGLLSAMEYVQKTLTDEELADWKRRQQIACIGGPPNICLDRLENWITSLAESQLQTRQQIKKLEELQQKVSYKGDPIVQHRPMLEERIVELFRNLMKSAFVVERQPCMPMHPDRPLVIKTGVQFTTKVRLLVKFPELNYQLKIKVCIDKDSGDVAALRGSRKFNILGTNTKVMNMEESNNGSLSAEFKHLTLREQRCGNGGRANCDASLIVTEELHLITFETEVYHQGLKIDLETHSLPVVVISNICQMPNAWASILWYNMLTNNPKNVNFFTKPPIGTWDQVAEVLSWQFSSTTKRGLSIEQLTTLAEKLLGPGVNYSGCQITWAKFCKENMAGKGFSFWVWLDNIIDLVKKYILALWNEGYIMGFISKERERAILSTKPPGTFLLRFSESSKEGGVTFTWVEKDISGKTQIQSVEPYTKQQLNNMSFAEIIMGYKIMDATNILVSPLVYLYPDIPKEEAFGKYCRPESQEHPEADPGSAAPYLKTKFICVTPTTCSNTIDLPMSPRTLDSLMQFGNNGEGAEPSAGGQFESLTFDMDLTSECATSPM
T1 sequence (P42227 whole entry): as above

Consider GYLPQTV-NH2, for which the “binding to Stat3 (SPR)” value in assay [1] is reported as “no significant binding”. Further, the “inhibition in the FP assay, in words” value in assay [2] was “no evidence of inhibition”.
Consider “GpYLPQTV-NH2, high affinity Stat3-binding phosphoTyr peptide derived from the IL-6R subunit gp-130”, for which, in assay [3], the equilibrium dissociation constant (Kd) (in general, the constant that tells how readily two partners part at equilibrium) was 24 nM. Moreover, the IC50 (in general, the concentration needed to halve the response being measured) in assay [4] was found to be 300 nM.
